For one test, the system named is HFF. Briefly: Cytotoxicity against human HFF cells by neutral red uptake. Format: functional. A digest of the protocol: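 Uninfected HFF cells in 96-well plates were exposed to various drug concentrations for 7 days, then stained with neutral red.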
The test system of another test is Vaccinia virus. Nature of the test: Antiviral activity against Vaccinia virus Copenhagen in HFF cells assessed as reduction in plaque formation. Format: functional, organism-based. The note with it: Orthopoxvirus vaccinia.
The subject of test [1] is Cowpox virus. Nature of the test: Antiviral activity against Cowpox virus Brighton in HFF cells assessed as reduction in plaque formation. It is filed as functional, organism-based.
Test [2] concerns Cowpox virus. Briefly: Antiviral activity against Cowpox virus Brighton in HFF cells assessed as reduction in cytopathogenicity. Format: functional, organism-based.

Here are results for two molecules from ChEMBL document CHEMBL1147827, “A pyrimidine-pyrazolone nucleoside chimera with potent in vitro anti-orthopoxvirus activity” (Bioorg Med Chem Lett, 2006).

The structures appear in SMILES notation.

Regarding `CC(=O)OC[C@H]1O[C@@H](n2cc(/C=C3\C(=O)N(c4ccccc4)N=C3C)c(=O)[nH]c2=O)C[C@@H]1OC(C)=O`, in the test with HFF, the CC50 is greater than 252 µM. Moreover, the EC50 in the test with Vaccinia virus turned out to be 56 µM; in the test with Cowpox virus [1], 48 µM; with Cowpox virus [2] it was 33.7 µM.

`Nc1ccn(C[C@@H](CO)OCP(=O)(O)O)c(=O)n1` [CIDOFOVIR] registered a CC50 with HFF greater than 317 µM. For the same molecule, the EC50 in the test on Vaccinia virus was 20 µM; in the test with Cowpox virus [2], 7.1 µM.

By CC50 is commonly meant the concentration at which the toxic effect on the cells reaches its halfway point. As a reminder, the EC50 is the midpoint of the concentration-response curve.
